Bioassay records from PubChem BioAssay.
Calb biofilm kill: mixture kills Candida albicans biofilm cells. C. albicans biofilm persisters + clotrimazole, fluorescence viability; primary screen in compound mixtures of four per well. inhibition, % at 7.6 µM. 120,000 tested, 0.02% active;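 active = inhibition above 30.3% in the primary screen of four-compound pools, then above 30% when the compound was retested; inconclusive = passed the primary limit but could not be retested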;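 also: compounds exposed to preformed 24 h biofilms for 48 h; 0% = untreated biofilm control and 100% = clotrimazole plus chlorhexidine kill blank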
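Assay system: C. albicans biofilms / Medium: RPMI/MOPS medium, pH 7.0 / Schedule: biofilm formation 24 h, compound exposure 48 h, 37 °C / Measured by: Alamar Blue fluorescence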
Pf gamet viab: kills late stage P. falciparum gametocytes; P. falciparum stage V gametocytes, ATP luminescence, 24 h; inhibition, % at 10.9 µM; 150,000 tested, 0.065% active; AID 743093;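 active = inhibition above the mean plus 3 SD of compounds within the control limits, set per campaign, cut at about 38% in these data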;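 also: 0% = DMSO wells and 100% = medium only without gametocytes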
ROMK primary: modulators of human ROMK potassium channel; AID 1918; Tet-inducible ROMK, thallium flux fluorescence; actives lie on both sides; 130,000 tested, 2% active; B-score at 10 µM;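 active = signal ratio slope over the read window, or its plate-corrected B-score, at least 3 SD from the plate mean, either direction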;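 also: B-score of the F/F0 ratio slope over 7 to 12 s after thallium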
Target sequence (P48048 whole entry, looked up): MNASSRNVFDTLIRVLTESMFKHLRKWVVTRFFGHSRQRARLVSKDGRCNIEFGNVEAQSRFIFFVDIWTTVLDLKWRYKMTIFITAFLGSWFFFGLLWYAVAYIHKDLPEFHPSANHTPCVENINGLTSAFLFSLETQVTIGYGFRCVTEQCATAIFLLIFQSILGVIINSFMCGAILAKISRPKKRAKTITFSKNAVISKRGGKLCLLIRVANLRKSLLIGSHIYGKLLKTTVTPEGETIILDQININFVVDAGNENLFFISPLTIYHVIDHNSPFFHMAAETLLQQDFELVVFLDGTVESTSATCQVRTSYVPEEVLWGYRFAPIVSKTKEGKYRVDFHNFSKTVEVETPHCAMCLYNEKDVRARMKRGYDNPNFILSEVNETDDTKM
ROMK hit retest: retested hit modulating human ROMK potassium channel. shares compounds with ROMK primary. ROMK thallium flux, fluorescence ratio; hits give low values. normalized thallium flux (F/F0 slope) at 10 µM. 3,000 tested, 54% active. AID 1917;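 active = Flux at 10 µM at least 3 SD below or above vehicle control mean in one or both replicates; inconclusive = no clear call, values can overlap the other calls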
* hit, by the source's call. The sample as a whole holds a higher share of hits than the screen did.

COC(=O)C1=NN(C(=O)c2ccc(Br)cc2)C(O)(C(C)(C)C)C1 (centres undefined) was read as Calb biofilm kill 18, Pf gamet viab -18 and ROMK primary 0.0026.
O=C(Nc1nnc(-c2ccc(Cl)cc2)o1)Nc1ccccc1F was read as Calb biofilm kill 16 and Pf gamet viab -5.
O=C(CCl)NC1(C(F)(F)F)C(=O)Nc2c1c(=O)[nH]c(=O)n2-c1ccccc1 (centres undefined) was read as Calb biofilm kill 11 and Pf gamet viab 0.
Screening CCCCN(C)S(=O)(=O)c1ccc(C(=O)N(CCN(C)C)c2nc3ccc(C)cc3s2)cc1 returned Calb biofilm kill 2 and ROMK primary -0.11.
COc1ccccc1-c1nc(C#N)c(NCCCn2ccnc2)o1 was read as Calb biofilm kill 9, Pf gamet viab 5 and ROMK primary -2.4.
`CCN1C(=O)c2cccc3c(S(=O)(=O)Nc4ccccn4)ccc1c23` gave ROMK primary 0.021.
Screening Cc1ccc2c(n1)sc1c(N)ncnc12 returned Pf gamet viab 7, ROMK primary 4.6* and ROMK hit retest 0.092.
Screening Cc1cc(Cl)c(S(=O)(=O)N2CCN(c3ccc(F)cc3)CC2)cc1OCC(=O)NC1CCCCC1 returned Pf gamet viab -33, ROMK primary -4.3* and ROMK hit retest 0.063*.
For COc1cc2c(cc1OC)-c1c(OC)c(OC)cc3ccnc(c13)C2=O the results were Calb biofilm kill 11, Pf gamet viab 17, ROMK primary -3.4* and ROMK hit retest 0.054*.
Screening O=C(O)Cc1ccc(N=Cc2c(O)ccc3ccccc23)cc1 returned Calb biofilm kill 14, Pf gamet viab 12 and ROMK hit retest 0.081.
`CC1CN(c2ccc(NC(=S)NNCCC#N)cc2)CC(C)O1` (centres undefined) gave Calb biofilm kill 11, Pf gamet viab 5 and ROMK primary 0.16.
Screening CCC12C(=Nc3c(Cl)cccc31)C[C@@H]1CCN3C(=O)CCC[C@H]2[C@H]13 (some centres undefined) returned Pf gamet viab -1.
Screening CCN(CC)S(=O)(=O)c1ccc(N2CCOCC2)c(NC(=O)Cc2ccc(Cl)cc2)c1 returned Calb biofilm kill 22 and ROMK hit retest 0.07.
For O=S(=O)(c1ccc(Oc2ccc(Cl)cc2)c(S(=O)(=O)N2CCCCC2)c1)N1CCCCC1 the results were Pf gamet viab 5 and ROMK hit retest 0.064*.
Screening CCOC(=O)c1ccc(COC(=O)c2ccc3c(c2)-c2ccccc2C3=O)cc1 returned Pf gamet viab -11 and ROMK primary 0.014.
For O=C(Nc1cccc2ccccc12)/C(=C/c1ccc([N+](=O)[O-])cc1)NC(=O)c1ccccc1 the results were Pf gamet viab 0.
For CC(C)C1=CC(=Nc2ccc(S(N)(=O)=O)cc2)C=C(C(C)C)C1=O the results were Pf gamet viab -13.
Screening C=CCOc1c(Br)cc(/C=N/O)cc1OCC returned Calb biofilm kill -3, ROMK primary -3.8* and ROMK hit retest 0.057*.
`CN1CCN(Cc2c(O)ccc3cc(Br)ccc23)CC1` gave Calb biofilm kill 6 and ROMK primary -0.95.
CN1C(=O)[C@H]2[C@@H](/C=C/c3ccccc3)N3C(=O)CN(CC4CC4)C(=O)[C@@]3(C)[C@H]2C1=O was read as Pf gamet viab -12.
`CCOCC(=O)Nc1ccccc1C(=O)N1CCOCC1` gave Calb biofilm kill 7 and ROMK primary -1.4.
Screening Cc1nc2ccccc2c2oc(C(=O)Nc3ccc(C(C)C)cc3)cc12 returned Calb biofilm kill 2 and Pf gamet viab -10.
`COc1ccc(C(=O)Nc2c(N)nc[nH]c2=O)cc1` gave Pf gamet viab 8.
For OC(COc1ccc2cc(Br)ccc2c1)CN1CCCC1 (centres undefined) the results were ROMK hit retest 0.064*.
Oc1c(Cl)cc(Cl)cc1/C=N/c1nccs1 was read as ROMK primary 3.1* and ROMK hit retest 0.1*.
For CSCCC(NC(=O)/C(=C/c1ccco1)NC(=O)c1ccco1)C(=O)O (centres undefined) the results were Pf gamet viab -3.
For Cc1ccc(S(=O)(=O)C(C#N)c2nc3ccccc3nc2N2CCC(C)CC2)cc1 (centres undefined) the results were Pf gamet viab -12 and ROMK hit retest 0.068*.
Cc1ccc(S(=O)(=O)c2c(C(=O)c3ccccc3)cnc3cc4c(cc23)OCCO4)cc1 was read as Calb biofilm kill -10 and Pf gamet viab -15.
`CCOC(=O)c1ccc(NC(=O)COc2ccc(-n3cnnn3)cc2)cc1` gave ROMK primary 1.4 and ROMK hit retest 0.089.
For Cc1cccc(OCCCCNCc2ccccc2)c1 the results were Calb biofilm kill 11, Pf gamet viab 14, ROMK primary -1.3* and ROMK hit retest 0.062*.
CCCCOc1ccc(N=Cc2ccc[nH]2)cc1 was read as Pf gamet viab -10.
Screening O=[N+]([O-])/C(C(Cl)=C(Cl)Cl)=C1\Nc2ccccc2O1 returned Calb biofilm kill 22, Pf gamet viab -4 and ROMK primary 1.6.
CCOC(=O)c1oc2c(CN3CCN(C)CC3)c(O)c(CC)cc2c(=O)c1-c1nc2ccccc2s1 was read as Pf gamet viab 3.
`Cc1c(/C=N/NC(=O)C(NC(=O)c2ccc3c(c2)OCO3)C(C)C)c2ccccc2n1C` (centres undefined) gave Calb biofilm kill 9, ROMK primary 1.6* and ROMK hit retest 0.074.
For CN(C)S(=O)(=O)c1cc(NC(=O)COC(=O)C2CSC3(C)CCC(=O)N23)ccc1Cl (centres undefined) the results were Calb biofilm kill 11 and Pf gamet viab -11.
For CCCn1nc([N+](=O)[O-])c(C(C#N)c2nc3ccccc3o2)c(Cl)c1=O (centres undefined) the results were Calb biofilm kill 17 and Pf gamet viab 8.
`CC1=NN(c2nc(-c3ccc(C)cc3)cs2)C(=O)C1N=Nc1ccc(C(N)=O)cc1` (centres undefined) gave Calb biofilm kill 4, Pf gamet viab -20, ROMK primary 0.1 and ROMK hit retest 0.077.
Screening CCc1cc(C(=O)Cc2nc3ccccc3s2)c(O)cc1OCC(=O)O returned Calb biofilm kill 1 and Pf gamet viab 22.
Cc1ccc(Cn2c(CN3CCN(C(=O)c4ccco4)CC3)nc3c2c(=O)n(C)c(=O)n3C)cc1 was read as Pf gamet viab 1, ROMK primary 2.6* and ROMK hit retest 0.092.
For Cn1c(=O)[nH]c(=O)c2c1nc(Br)n2CC(O)COc1ccc(Cl)cc1 (centres undefined) the results were Calb biofilm kill -3, Pf gamet viab -11 and ROMK primary 0.055.
For COc1cccc(-c2nn(C)c3sc(C(=O)NCc4ccc(C)cc4)cc23)c1 the results were Pf gamet viab 1 and ROMK primary 1.4.
For COc1ccc(C(=O)NCCn2cc(SCC(N)=O)c3ccccc32)cc1 the results were Calb biofilm kill 9, Pf gamet viab -12 and ROMK primary -0.19.
